For 26 compounds, Ki/KI results are on record in ChEMBL document CHEMBL1132433, “6-Substituted 2-oxo-2H-1-benzopyran-3-carboxylic acid as a core structure for specific inhibitors of human leukocyte elastase” (J Med Chem, 1999).

In experiment [1] the target is Prothrombin (Homo sapiens) (UniProt P00734). Put plainly: Evaluation of kinetic parameter Ki/KI(1/M.1/S) by its ability to inhibit human thrombin. The method in brief:
(§1)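 Human thrombin, active-site titrated, with chromogenic substrate S-2238 in 0.01 M Hepes, 0.01 M Tris, 0.1 M NaCl, 0.1% PEG6000, pH 7.5, 10% DMSO, 25 °C. Preincubation method ([THR]0 1.45 nM, [I]0 1-10 µM) or progress curves ([THR]0 0.58 nM, [S]0 10 µM, [I]0 1-14 µM), absorbance at 405 nm. ki and KI fitted; ki/KI = kobs/[I] at low inhibitor.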

For experiment [2], the target named is T1, Neutrophil elastase (Homo sapiens) (UniProt P08246).
T1 sequence (whole entry): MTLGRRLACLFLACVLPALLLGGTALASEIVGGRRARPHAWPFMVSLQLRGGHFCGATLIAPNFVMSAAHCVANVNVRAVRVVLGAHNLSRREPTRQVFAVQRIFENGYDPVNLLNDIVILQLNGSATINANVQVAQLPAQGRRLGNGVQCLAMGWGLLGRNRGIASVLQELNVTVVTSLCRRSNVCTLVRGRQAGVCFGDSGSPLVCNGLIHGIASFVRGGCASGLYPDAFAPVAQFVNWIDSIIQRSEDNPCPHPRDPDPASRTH
Put plainly: Evaluation of kinetic parameter Ki/KI(1/M.1/S) by its ability to inhibit the HLE(Human Leukocyte Elastase) enzyme. The method in brief:
(§2)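 HLE, active-site titrated, assayed with MeO-Suc-AAPV-p-NA in 0.1 M Hepes, 0.5 M NaCl, 0.1% Tween 80, pH 8.0, 10% DMSO, 25 °C. Preincubation method ([HLE]0 20 nM, [I]0 1-10 µM) or progress curves (30 nM enzyme, [S]0 100 µM, [I]0 0.05-70 µM), 405 nm. Constants reflect the initial inactivation step. ki, KI fitted.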

Experiment [3] has as its target Chymotrypsinogen A (Bos taurus) (UniProt P00766). Put plainly: Evaluation of kinetic parameter Ki/KI(1/M.1/S) by its ability to inhibit the Alpha-CT (Bovine alpha-chymotrypsin) enzyme; No inactivation at 10 uM.
Experiment [4] has the same target. Put plainly: Evaluation of kinetic parameter Ki/KI(1/M.1/S) by its ability to inhibit the Alpha-CT (Bovine alpha-chymotrypsin) enzyme.
In experiment [5] the target is Prothrombin (Homo sapiens) (UniProt P00734). Put plainly: Compound was evaluated for the kinetic parameter Ki/KI(1/M.1/S) by its ability to inhibit human thrombin. The essentials: as §1
The target in experiment [6] is T1, Neutrophil elastase (Homo sapiens). Put plainly: Compound was evaluated for the kinetic parameter Ki/KI(1/M.1/S) by its ability to inhibit the HLE(Human Leukocyte Elastase) enzyme; No inactivation at 10 uM. The essentials: as §2
For experiment [7] the target is unchanged. As to the kind of experiment: Evaluated for the kinetic parameter Ki/KI(1/M.1/S) by its ability to inhibit the HLE(Human Leukocyte Elastase) enzyme [ki(se-1) andKi(uM)]. The essentials: as §2
The target in experiment [8] is Chymotrypsinogen A (Bos taurus) (UniProt P00766). Put plainly: Compound was evaluated for the kinetic parameter Ki/KI(1/M.1/S) by its ability to inhibit the Alpha-CT (Bovine alpha-chymotrypsin) enzyme [ki(se-1) andKi(uM)].
Experiment [9] shares this target. Put plainly: Compound was evaluated for the kinetic parameter Ki/KI(1/M.1/S) by its ability to inhibit the Alpha-CT (Bovine alpha-chymotrypsin) enzyme[ki(se-1) andKi(uM)].
Experiment [10] shares this target. As to the kind of experiment: Compound was evaluated for the kinetic parameter Ki/KI(1/M.1/S) by its ability to inhibit the Alpha-CT (Bovine alpha-chymotrypsin) enzyme.

`CC(C)C(=O)OCc1ccc2oc(=O)c(C(=O)Oc3cncc(Cl)c3)cc2c1`: the Ki/KI entry in experiment [1] was “No inactivation”; in [2], 45000 M⁻¹ s⁻¹; in experiment [3], “No inactivation”.
For `CCCC(=O)OCc1ccc2oc(=O)c(C(=O)Oc3cncc(Cl)c3)cc2c1`, the values for the Ki/KI entry in experiment [1], in experiment [2] and in experiment [3] were “No inactivation”, 72700 M⁻¹ s⁻¹ and “No inactivation”, respectively.
Regarding `O=C(Oc1cccnc1[N+](=O)[O-])c1cc2cc(CCl)ccc2oc1=O`, the results for the Ki/KI in experiment [2] and in experiment [4] were 4000 M⁻¹ s⁻¹ and 4500 M⁻¹ s⁻¹, respectively.
Consider `O=C(Oc1ccccn1)c1cc2cc(CCl)ccc2oc1=O`, for which the Ki/KI in experiment [5] is 240 M⁻¹ s⁻¹; in experiment [2] it was 420 M⁻¹ s⁻¹; in experiment [4], 1670 M⁻¹ s⁻¹.
As for `O=C(Oc1cccc(Cl)n1)c1cc2cc(CCl)ccc2oc1=O`, the figures for the Ki/KI in experiment [5], in experiment [2] and in experiment [4] were 7200 M⁻¹ s⁻¹, 26000 M⁻¹ s⁻¹ and 107000 M⁻¹ s⁻¹, respectively.
Take `COc1ccc(NC(=O)c2cc3cc(CCl)ccc3oc2=O)cn1`: the Ki/KI entry in experiment [6] and in [3] was “No inactivation” each time.
Take `Cc1ccnc(OC(=O)c2cc3cc(CCl)ccc3oc2=O)c1`: the values for the Ki/KI in experiment [5], in experiment [2] and in experiment [4] were 3900 M⁻¹ s⁻¹, 300 M⁻¹ s⁻¹ and 5950 M⁻¹ s⁻¹, respectively.
Take `Cc1ccc(OC(=O)c2cc3cc(CCl)ccc3oc2=O)cn1`: the Ki/KI result in [1] was “No inactivation”; in [4] it was 1000 M⁻¹ s⁻¹; in experiment [6], “No inactivation”.
For the compound `O=C(Oc1cccnc1Cl)c1cc2cc(CCl)ccc2oc1=O`, the Ki/KI came to 3310 M⁻¹ s⁻¹ in experiment [2] and 4300 M⁻¹ s⁻¹ in experiment [4].
On to `O=C(Oc1cncc(Cl)c1)c1cc2ccccc2oc1=O`, for which the Ki/KI entry is “No inactivation” in experiment [1], 32800 M⁻¹ s⁻¹ in [2] and “No inactivation” in [3].
Turning to `Cc1ccc(OC(=O)c2cc3cc(CCl)ccc3oc2=O)c([N+](=O)[O-])n1`, the Ki/KI in experiment [4] was 1500 M⁻¹ s⁻¹; in experiment [6], “No inactivation”.
As for `Cc1ccc2oc(=O)c(C(=O)Oc3cncc(Cl)c3)cc2c1`, the figures for the Ki/KI entry in [1], in [2] and in experiment [3] were “No inactivation”, 32500 M⁻¹ s⁻¹ and “No inactivation”, respectively.
For the compound `NCc1ccc2oc(=O)c(C(=O)Oc3cncc(Cl)c3)cc2c1`, the Ki/KI result in [1] is “No inactivation”; in [2], 9100 M⁻¹ s⁻¹; in experiment [3], “No inactivation”.
Consider `O=C(Nc1cccnc1)c1cc2cc(CCl)ccc2oc1=O`, for which, in experiment [6], the Ki/KI entry is “No inactivation”.
Take `CC(C)(C)C(=O)OCc1ccc2oc(=O)c(C(=O)Oc3cncc(Cl)c3)cc2c1`: the Ki/KI entry is “No inactivation” in experiment [1], 95500 M⁻¹ s⁻¹ in [2] and “No inactivation” in experiment [3].
On to `CCC(=O)OCc1ccc2oc(=O)c(C(=O)Oc3cncc(Cl)c3)cc2c1`, for which the Ki/KI entry in experiment [1] was “No inactivation”; in experiment [2] it was 62000 M⁻¹ s⁻¹; in experiment [3] it was “No inactivation”.
Turning to `O=C(Oc1cccnc1)c1cc2cc(CCl)ccc2oc1=O`, the results for the Ki/KI in [7], in experiment [1] and in experiment [8] were 770 M⁻¹ s⁻¹, “No inactivation” and 14800 M⁻¹ s⁻¹, respectively.
Turning to `O=C(Oc1cccnc1Br)c1cc2cc(CCl)ccc2oc1=O`, the Ki/KI was 3000 M⁻¹ s⁻¹ in [7] and 2700 M⁻¹ s⁻¹ in [9].
Take `CC(=O)OCc1ccc2oc(=O)c(C(=O)Oc3cncc(Cl)c3)cc2c1`: the Ki/KI entry in experiment [1] was “No inactivation”; in experiment [2], 107000 M⁻¹ s⁻¹; in experiment [3] it was “No inactivation”.
On to `O=C(Oc1cncc(Cl)c1)c1cc2cc(Br)ccc2oc1=O`, for which the figures for the Ki/KI in experiment [2] and in experiment [3] were 58000 M⁻¹ s⁻¹ and “No inactivation”, respectively.
As to `O=C(Oc1ccccc1)c1cc2cc(CCl)ccc2oc1=O`, the results for the Ki/KI in [5], in experiment [10] and in experiment [2] were 200 M⁻¹ s⁻¹, 100000 M⁻¹ s⁻¹ and 23 M⁻¹ s⁻¹, respectively.
Regarding `O=C(Oc1ccc(Cl)cn1)c1cc2cc(CCl)ccc2oc1=O`, the Ki/KI entry in [1] is “No inactivation”; in experiment [2], 110 M⁻¹ s⁻¹; in experiment [4], 2500 M⁻¹ s⁻¹.
On to `Cc1cncc(OC(=O)c2cc3cc(CCl)ccc3oc2=O)c1`, for which the Ki/KI result in experiment [1] was “No inactivation”; in [2] it was 1000 M⁻¹ s⁻¹; in experiment [4], 2500 M⁻¹ s⁻¹.
For the compound `O=C(Oc1cncc(Cl)c1)c1cc2cc(CCl)ccc2oc1=O`, the Ki/KI in experiment [7] is 64600 M⁻¹ s⁻¹; in experiment [5] it was 200 M⁻¹ s⁻¹; in experiment [8] it was 31000 M⁻¹ s⁻¹.
For `Cc1cccc(OC(=O)c2cc3cc(CCl)ccc3oc2=O)n1`, the Ki/KI entry is “No inactivation” in experiment [1], 200 M⁻¹ s⁻¹ in experiment [2] and 3300 M⁻¹ s⁻¹ in [4].
With `O=C(Nc1cccnc1Cl)c1cc2cc(CCl)ccc2oc1=O`, the Ki/KI entry in experiment [6] and in [3] was “No inactivation” each time.
